Assay results: ChEMBL document CHEMBL3272198, “Preparation and in vitro antifungal activities of some quinolizidine derived hemiaminals and beta-tert-amino sulfides” (1976)
Calls of active or inactive are those of the source. The calls are words filed in the database; no cut-off is given here.

What was measured:
Format in all cases: functional
Blastomyces dermatitidis [1] = assay: Antifungal activity against Blastomyces dermatitidis Gilchrist & Stokes isolate 1099 at 60 ug/ml after 1 week (reference value: 14 mm)
Histoplasma capsulatum [2] = assay: Antifungal activity against Histoplasma capsulatum Darling isolate 1098 at 60 ug/ml after 2 weeks (reference value: 21 mm); settings: Darling isolate 1098, 336 h, read-out: DIZ
Histoplasma capsulatum [3] = assay: Antifungal activity against Histoplasma capsulatum Darling isolate 1098 at 20 ug/ml after 2 weeks (reference value: 21 mm); settings: Darling isolate 1098, 336 h, read-out: DIZ
Histoplasma capsulatum [4] = assay: Antifungal activity against Histoplasma capsulatum Darling isolate 1098 at 100 ug/ml after 1 week (reference value: 12 mm)
Histoplasma capsulatum [5] = assay: Antifungal activity against Histoplasma capsulatum Darling isolate 1106 at 80 ug/ml after 3 weeks (reference value: 31 mm)
Histoplasma capsulatum [6] = assay: Antifungal activity against Histoplasma capsulatum Darling isolate 1098 at 40 ug/ml after 1 week (reference value: 12 mm); settings: Darling isolate 1098, 168 h, read-out: DIZ
Blastomyces dermatitidis [7] = assay: Antifungal activity against Blastomyces dermatitidis Gilchrist & Stokes isolate 1099 at 80 ug/ml after 2 weeks (reference value: 27 mm)
Blastomyces dermatitidis [8] = assay: Antifungal activity against Blastomyces dermatitidis Gilchrist & Stokes isolate 1099 at 40 ug/ml after 2 weeks (reference value: 27 mm); settings: Gilchrist & Stokes isolate 1099, 336 h, read-out: DIZ
Procedure, shortened: (§1)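 Mycelial phase grown on Sabouraud dextrose agar at 25°C. Agar pH was set to 6 before the test solution was added and was 5.0-5.5 after. Test solutions contained HOAc and Me2SO, and solvent and blank controls were included. Each quadrant was center-inoculated with a 2 × 2 mm piece of a 2-week-old mycelial culture. Colony diameter was measured weekly for 3 weeks and reported as total increments (mm). Duplicates were run.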

Blastomyces dermatitidis [9] = assay: Antifungal activity against Blastomyces dermatitidis Gilchrist & Stokes isolate 1099 at 60 ug/ml after 2 weeks (reference value: 27 mm); settings: Gilchrist & Stokes isolate 1099, 336 h, read-out: DIZ; procedure, shortened: as §1
Blastomyces dermatitidis [10] = assay: Antifungal activity against Blastomyces dermatitidis Gilchrist & Stokes isolate 1099 at 80 ug/ml after 1 week (reference value: 14 mm)
Blastomyces dermatitidis [11] = assay: Antifungal activity against Blastomyces dermatitidis Gilchrist & Stokes isolate 1099 at 80 ug/ml after 3 weeks (reference value: 34 mm); settings: Gilchrist & Stokes isolate 1099, 504 h, read-out: DIZ; procedure, shortened: as §1
Blastomyces dermatitidis [12] = assay: Antifungal activity against Blastomyces dermatitidis Gilchrist & Stokes isolate 1107 at 60 ug/ml after 2 weeks (reference value: 35 mm); settings: Gilchrist & Stokes isolate 1107, 336 h, read-out: DIZ; procedure, shortened: as §1
Blastomyces dermatitidis [13] = assay: Antifungal activity against Blastomyces dermatitidis Gilchrist & Stokes isolate 1107 at 60 ug/ml after 3 weeks (reference value: 40 mm); settings: Gilchrist & Stokes isolate 1107, 504 h, read-out: DIZ; procedure, shortened: as §1
Histoplasma capsulatum [14] = assay: Antifungal activity against Histoplasma capsulatum Darling isolate 1106 at 10 ug/ml after 1 week (reference value: 14 mm); settings: Darling isolate 1106, 168 h, read-out: DIZ
Histoplasma capsulatum [15] = assay: Antifungal activity against Histoplasma capsulatum Darling isolate 1106 at 10 ug/ml after 3 weeks (reference value: 31 mm); settings: Darling isolate 1106, 504 h, read-out: DIZ
Histoplasma capsulatum [16] = assay: Antifungal activity against Histoplasma capsulatum Darling isolate 1106 at 20 ug/ml after 1 week (reference value: 14 mm); settings: Darling isolate 1106, 168 h, read-out: DIZ
Blastomyces dermatitidis [17] = assay: Antifungal activity against Blastomyces dermatitidis Gilchrist & Stokes isolate 1099 at 60 ug/ml after 3 weeks (reference value: 34 mm); settings: Gilchrist & Stokes isolate 1099, 504 h, read-out: DIZ; procedure, shortened: as §1
Blastomyces dermatitidis [18] = assay: Antifungal activity against Blastomyces dermatitidis Gilchrist & Stokes isolate 1099 at 100 ug/ml after 1 week (reference value: 14 mm)
Histoplasma capsulatum [19] = assay: Antifungal activity against Histoplasma capsulatum Darling isolate 1098 at 100 ug/ml after 3 weeks (reference value: 28 mm)
Histoplasma capsulatum [20] = assay: Antifungal activity against Histoplasma capsulatum Darling isolate 1106 at 80 ug/ml after 1 week (reference value: 14 mm)
Blastomyces dermatitidis [21] = assay: Antifungal activity against Blastomyces dermatitidis Gilchrist & Stokes isolate 1107 at 60 ug/ml after 1 week (reference value: 20 mm)
Blastomyces dermatitidis [22] = assay: Antifungal activity against Blastomyces dermatitidis Gilchrist & Stokes isolate 1107 at 40 ug/ml after 3 weeks (reference value: 40 mm); settings: Gilchrist & Stokes isolate 1107, 504 h, read-out: DIZ; procedure, shortened: as §1
Histoplasma capsulatum [23] = assay: Antifungal activity against Histoplasma capsulatum Darling isolate 1106 at 40 ug/ml after 2 weeks (reference value: 25 mm)
Histoplasma capsulatum [24] = assay: Antifungal activity against Histoplasma capsulatum Darling isolate 1098 at 80 ug/ml after 2 weeks (reference value: 21 mm)
Histoplasma capsulatum [25] = assay: Antifungal activity against Histoplasma capsulatum Darling isolate 1106 at 60 ug/ml after 2 weeks (reference value: 25 mm)
Blastomyces dermatitidis [26] = assay: Antifungal activity against Blastomyces dermatitidis Gilchrist & Stokes isolate 1107 at 20 ug/ml after 1 week (reference value: 20 mm); settings: Gilchrist & Stokes isolate 1107, 168 h, read-out: DIZ; procedure, shortened: as §1
Histoplasma capsulatum [27] = assay: Antifungal activity against Histoplasma capsulatum Darling isolate 1106 at 80 ug/ml after 2 weeks (reference value: 25 mm)
Blastomyces dermatitidis [28] = assay: Antifungal activity against Blastomyces dermatitidis Gilchrist & Stokes isolate 1099 at 100 ug/ml after 3 weeks (reference value: 34 mm); procedure, shortened: as §1
Blastomyces dermatitidis [29] = assay: Antifungal activity against Blastomyces dermatitidis Gilchrist & Stokes isolate 1107 at 100 ug/ml after 3 weeks (reference value: 40 mm); settings: Gilchrist & Stokes isolate 1107, 504 h, read-out: DIZ; procedure, shortened: as §1
Histoplasma capsulatum [30] = assay: Antifungal activity against Histoplasma capsulatum Darling isolate 1106 at 10 ug/ml after 2 weeks (reference value: 25 mm); settings: Darling isolate 1106, 336 h, read-out: DIZ
Blastomyces dermatitidis [31] = assay: Antifungal activity against Blastomyces dermatitidis Gilchrist & Stokes isolate 1099 at 20 ug/ml after 1 week (reference value: 14 mm); settings: Gilchrist & Stokes isolate 1099, 168 h, read-out: DIZ; procedure, shortened: as §1
Histoplasma capsulatum [32] = assay: Antifungal activity against Histoplasma capsulatum Darling isolate 1098 at 40 ug/ml after 2 weeks (reference value: 21 mm); settings: Darling isolate 1098, 336 h, read-out: DIZ
Blastomyces dermatitidis [33] = assay: Antifungal activity against Blastomyces dermatitidis Gilchrist & Stokes isolate 1107 at 10 ug/ml after 1 week (reference value: 20 mm); settings: Gilchrist & Stokes isolate 1107, 168 h, read-out: DIZ; procedure, shortened: as §1
Blastomyces dermatitidis [34] = assay: Antifungal activity against Blastomyces dermatitidis Gilchrist & Stokes isolate 1099 at 10 ug/ml after 2 weeks (reference value: 27 mm); settings: Gilchrist & Stokes isolate 1099, 336 h, read-out: DIZ; procedure, shortened: as §1
Blastomyces dermatitidis [35] = assay: Antifungal activity against Blastomyces dermatitidis Gilchrist & Stokes isolate 1099 at 40 ug/ml after 3 weeks (reference value: 34 mm); settings: Gilchrist & Stokes isolate 1099, 504 h, read-out: DIZ; procedure, shortened: as §1
Blastomyces dermatitidis [36] = assay: Antifungal activity against Blastomyces dermatitidis Gilchrist & Stokes isolate 1107 at 10 ug/ml after 3 weeks (reference value: 40 mm); settings: Gilchrist & Stokes isolate 1107, 504 h, read-out: DIZ; procedure, shortened: as §1
Blastomyces dermatitidis [37] = assay: Antifungal activity against Blastomyces dermatitidis Gilchrist & Stokes isolate 1107 at 40 ug/ml after 1 week (reference value: 20 mm)
Histoplasma capsulatum [38] = assay: Antifungal activity against Histoplasma capsulatum Darling isolate 1098 at 10 ug/ml after 1 week (reference value: 12 mm); settings: Darling isolate 1098, 168 h, read-out: DIZ
Blastomyces dermatitidis [39] = assay: Antifungal activity against Blastomyces dermatitidis Gilchrist & Stokes isolate 1099 at 10 ug/ml after 1 week (reference value: 14 mm); settings: Gilchrist & Stokes isolate 1099, 168 h, read-out: DIZ; procedure, shortened: as §1
[40] = Gilchrist & Stokes isolate 1099, 168 h, read-out: DIZ
[41] = Gilchrist & Stokes isolate 1107, 168 h, read-out: DIZ
[42] = Darling isolate 1106, 336 h, read-out: DIZ

Compound	zone of inhibition at 60 µg/mL (Histoplasma capsulatum [2])	zone of inhibition at 20 µg/mL (Histoplasma capsulatum [3])	zone of inhibition at 40 µg/mL (Histoplasma capsulatum [6])	zone of inhibition at 40 µg/mL (Blastomyces dermatitidis [8])	zone of inhibition at 60 µg/mL (Blastomyces dermatitidis [9])	zone of inhibition at 80 µg/mL (Blastomyces dermatitidis [11])	zone of inhibition at 60 µg/mL (Blastomyces dermatitidis [12])	zone of inhibition at 60 µg/mL (Blastomyces dermatitidis [13])	zone of inhibition at 10 µg/mL (Histoplasma capsulatum [14])	zone of inhibition at 10 µg/mL (Histoplasma capsulatum [15])	zone of inhibition at 20 µg/mL (Histoplasma capsulatum [16])	zone of inhibition at 60 µg/mL (Blastomyces dermatitidis [17])	zone of inhibition at 40 µg/mL (Blastomyces dermatitidis [22])	zone of inhibition at 20 µg/mL (Blastomyces dermatitidis [26])	zone of inhibition at 100 µg/mL (Blastomyces dermatitidis [29])	zone of inhibition at 10 µg/mL (Histoplasma capsulatum [30])	zone of inhibition at 20 µg/mL (Blastomyces dermatitidis [31])	zone of inhibition at 40 µg/mL (Histoplasma capsulatum [32])	zone of inhibition at 10 µg/mL (Blastomyces dermatitidis [33])	zone of inhibition at 10 µg/mL (Blastomyces dermatitidis [34])	further results
C[C@@H]1CC[C@@H](c2ccoc2)N2C(O)[C@@](C)(Sc3ccccc3)CC[C@@H]12 (stereo partly drawn)	2 mm	14 mm	6 mm	10 mm	6 mm	4 mm	10 mm	14 mm	9 mm	25 mm	6 mm	9 mm	18 mm	7 mm	3 mm	19 mm	7 mm	9 mm	13 mm	20 mm	Activity (Blastomyces dermatitidis [1]): Active; Activity (Histoplasma capsulatum [4]): Active; Activity (Histoplasma capsulatum [5]): Active; Activity (Blastomyces dermatitidis [7]): Active; Activity (Blastomyces dermatitidis [10]): Active; Activity (Blastomyces dermatitidis [18]): Active; Activity (Histoplasma capsulatum [19]): Active; Activity (Histoplasma capsulatum [20]): Active; Activity (Blastomyces dermatitidis [21]): Active; Activity (Histoplasma capsulatum [23]): inactive; Activity (Histoplasma capsulatum [24]): Active; Activity (Histoplasma capsulatum [25]): Active; Activity (Histoplasma capsulatum [27]): Active; Activity (Blastomyces dermatitidis [28]): Active; zone of inhibition at 40 µg/mL (Blastomyces dermatitidis [35]): 14 mm; zone of inhibition at 10 µg/mL (Blastomyces dermatitidis [36]): 32 mm; Activity (Blastomyces dermatitidis [37]): inactive; zone of inhibition at 10 µg/mL (Histoplasma capsulatum [38]): 10 mm; zone of inhibition at 10 µg/mL (Blastomyces dermatitidis [39]): 12 mm
CS[C@@]1(C)CC[C@@H]2CCCCN2C1O (stereo partly drawn)	18 mm	18 mm	9 mm	26 mm	25 mm	33 mm	31 mm	40 mm	11 mm	26 mm	11 mm	32 mm	40 mm	21 mm	40 mm	21 mm	15 mm	19 mm	20 mm	28 mm	zone of inhibition at 60 µg/mL (Blastomyces dermatitidis [1]; [40]): 13 mm; zone of inhibition at 100 µg/mL (Histoplasma capsulatum [4]; Darling isolate 1098, 168 h, read-out: DIZ): 8 mm; zone of inhibition at 80 µg/mL (Histoplasma capsulatum [5]; Darling isolate 1106, 504 h, read-out: DIZ): 26 mm; zone of inhibition at 80 µg/mL (Blastomyces dermatitidis [7]; Gilchrist & Stokes isolate 1099, 336 h, read-out: DIZ): 25 mm; zone of inhibition at 80 µg/mL (Blastomyces dermatitidis [10]; [40]): 13 mm; zone of inhibition at 100 µg/mL (Blastomyces dermatitidis [18]; [40]): 13 mm; zone of inhibition at 100 µg/mL (Histoplasma capsulatum [19]; Darling isolate 1098, 504 h, read-out: DIZ): 30 mm; zone of inhibition at 80 µg/mL (Histoplasma capsulatum [20]; Darling isolate 1106, 168 h, read-out: DIZ): 10 mm; zone of inhibition at 60 µg/mL (Blastomyces dermatitidis [21]; [41]): 20 mm; zone of inhibition at 40 µg/mL (Histoplasma capsulatum [23]; [42]): 21 mm; zone of inhibition at 80 µg/mL (Histoplasma capsulatum [24]; Darling isolate 1098, 336 h, read-out: DIZ): 18 mm; zone of inhibition at 60 µg/mL (Histoplasma capsulatum [25]; [42]): 19 mm; zone of inhibition at 80 µg/mL (Histoplasma capsulatum [27]; [42]): 19 mm; zone of inhibition at 100 µg/mL (Blastomyces dermatitidis [28]; Gilchrist & Stokes isolate 1099, 504 h, read-out: DIZ): 33 mm; zone of inhibition at 40 µg/mL (Blastomyces dermatitidis [35]): 34 mm; zone of inhibition at 10 µg/mL (Blastomyces dermatitidis [36]): 40 mm; zone of inhibition at 40 µg/mL (Blastomyces dermatitidis [37]; [41]): 20 mm; zone of inhibition at 10 µg/mL (Histoplasma capsulatum [38]): 11 mm; zone of inhibition at 10 µg/mL (Blastomyces dermatitidis [39]): 16 mm
